Results reported in ChEMBL document CHEMBL1157698, “Enhancing the intestinal absorption of molecules containing the polar guanidino functionality: a double-targeted prodrug approach” (J Med Chem, 2010).

B1: Serine hydrolase BPHL (Homo sapiens), Q86WA6 (protein)
chain: MVAVLGGRGVLRLRLLLSALKPGIHVPRAGPAAAFGTSVTSAKVAVNGVQLHYQQTGEGDHAVLLLPGMLGSGETDFGPQLKNLNKKLFTVVAWDPRGYGHSRPPDRDFPADFFERDAKDAVDLMKALKFKKVSLLGWSDGGITALIAAAKYPSYIHKMVIWGANAYVTDEDSMIYEGIRDVSKWSERTRKPLEALYGYDYFARTCEKWVDGIRQFKHLPDGNICRHLLPRVQCPALIVHGEKDPLVPRFHADFIHKHVKGSRLHLMPEGKHNLHLRFADEFNKLAEDFLQ

Key:
[1] = Chemical stability in pH 6 buffer after 2 hrs; assay type: physicochemical; settings: pH 6, 2 h
Outline: (§1)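 Hydrolysis at 37 °C in pH 6.0 uptake buffer (140 mM NaCl, 5.4 mM KCl, 1.8 mM CaCl2, 0.8 mM MgSO4, 5 mM glucose, 25 mM MES) or 10 mM phosphate pH 7.4. Compound added from 200 mM DMSO stock. […] Triplicate, mean ± SEM.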

[2] = Chemical stability assessed as half life of hydrolysis in pH 7.4 buffer; assay type: physicochemical; settings: for t1/2: buffer; outline: as §1
HeLa [3] = test: Stability in human HeLa cell homogenate assessed as half life of hydrolysis; assay type: ADME, cell-based
Outline: (§2)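 Homogenates from HeLa or Caco-2 cells: NaCl-washed, collected in 10 mM phosphate pH 7.4, sonicated on ice, spun 10,000 rpm 10 min at 4 °C; supernatant adjusted to 500 μg/mL protein. Compound added from 200 mM DMSO stock at 37 °C.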

Caco-2 [4] = test: Stability in human Caco-2 cell homogenate assessed as half life of hydrolysis; assay type: ADME, Colon; outline: as §2
[5] = biological target: T1, Serine hydrolase BPHL (Homo sapiens) (UniProt Q86WA6); test: Ratio of Kcat to Km of human recombinant VACVase assessed as hydrolysis
T1 sequence (whole entry): B1 chain
Outline: (§3)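 Recombinant human VACVase expressed in and purified from E. coli, stored at −80 °C, protein measured by Bio-Rad DC assay against BSA. Run in 50 mM HEPES pH 7.4 at 37 °C with 5 min buffer preincubation, enzyme added, then substrate to start. Michaelis-Menten fit; kcat = Vmax/[enzyme]0 using 28.83 kDa mass, active protein normalized to valacyclovir specific activity. Triplicate.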

[6] = biological target: T2, Solute carrier family 15 member 1 (Homo sapiens, UniProt P46059); test: Inhibition of human PEPT1-mediated [3H]Gly-Sar uptake in human HeLa cells; assay type: cell-based
T2 sequence (P46059 whole entry): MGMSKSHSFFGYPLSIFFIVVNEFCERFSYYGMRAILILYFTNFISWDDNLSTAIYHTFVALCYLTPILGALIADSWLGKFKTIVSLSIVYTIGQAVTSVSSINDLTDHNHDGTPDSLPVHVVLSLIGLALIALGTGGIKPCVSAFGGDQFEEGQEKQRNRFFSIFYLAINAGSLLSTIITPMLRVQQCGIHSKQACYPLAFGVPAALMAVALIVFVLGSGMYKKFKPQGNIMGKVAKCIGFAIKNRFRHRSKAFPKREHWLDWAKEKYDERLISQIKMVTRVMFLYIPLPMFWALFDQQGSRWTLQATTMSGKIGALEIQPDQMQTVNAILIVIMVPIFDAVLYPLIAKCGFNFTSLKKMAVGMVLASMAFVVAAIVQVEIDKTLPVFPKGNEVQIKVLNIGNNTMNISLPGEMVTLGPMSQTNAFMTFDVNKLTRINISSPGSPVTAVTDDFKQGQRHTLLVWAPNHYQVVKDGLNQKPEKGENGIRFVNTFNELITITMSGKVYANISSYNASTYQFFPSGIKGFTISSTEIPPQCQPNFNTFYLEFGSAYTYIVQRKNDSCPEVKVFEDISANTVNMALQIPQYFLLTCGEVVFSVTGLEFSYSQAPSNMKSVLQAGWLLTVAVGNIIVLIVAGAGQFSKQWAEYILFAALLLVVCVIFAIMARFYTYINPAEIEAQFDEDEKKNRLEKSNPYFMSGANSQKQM
Outline: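 HeLa cells grown 5 days, infected with hPEPT1 adenovirus 3 days before assay, washed in pH 6.0 MES uptake buffer. Incubated 30 min at 37 °C with 10 μM Gly-Sar (0.1 μM [3H]) plus test compound at 0.05–5 mM. Cells washed ice-cold, lysed in 0.1% SDS, scintillation counted. IC50 by nonlinear fit; n=4.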

HeLa [7] = test: Drug uptake in human HeLa cells expressing hPEPT1 after 60 mins; assay type: ADME, cell-based; settings: 1 h
Outline: (§4)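 HeLa cells, with or without hPEPT1 adenovirus infection 3 days before assay, after 5 days' growth. Preincubated 15 min in pH 6.0 MES uptake buffer, then given 1 mM compound for 60 min at 37 °C. Cells washed in ice-cold DPBS, sonicated, TFA-precipitated (final 7%), supernatant read by HPLC and normalized to protein (nmol/mg). Donor solution stability by HPLC. Triplicate, mean ± SEM.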

[8] = Stability in human HeLa cells expressing hPEPT1 after 60 mins; assay type: ADME, cell-based; settings: read-out: Stability; outline: as §4
HeLa [9] = test: Drug uptake in human HeLa cells after 60 mins; assay type: ADME, cell-based; settings: 1 h; outline: as §4
[10] = Stability in human HeLa cells after 60 mins; assay type: ADME, cell-based; settings: read-out: Stability; outline: as §4
hPEPT1 = test: Drug uptake in human HeLa cells expressing hPEPT1 after 60 mins relative ro control; assay type: ADME, cell-based; outline: as §4
[11] = Stability in apical side in human Caco-2 cells at 120 mins by permeability study; assay type: ADME, cell-based; settings: read-out: Stability
[12] = Chemical stability in pH 7.4 buffer after 2 hrs; assay type: physicochemical; settings: pH 7.4, 2 h; outline: as §1
HeLa [13] = test: Stability in human HeLa cell homogenate after 2 hrs; assay type: ADME, cell-based; outline: as §2
Caco-2 [14] = test: Stability in human Caco-2 cell homogenate after 2 hrs; assay type: ADME, cell-based; settings: caco-2, 2 h; outline: as §2
[15] = substrate: CC(C)[C@H](N)C(=O)OCCOCn1cnc2c(=O)nc(N)[nH]c21; test: (§5) Activity of human recombinant VACVase assessed as hydrolysis; outline: as §3
[16] = substrate: CC(C)[C@H](N)C(=O)OCc1cccc(NC(=N)N)c1; test: as §5; outline: as §3
[17] = substrate: CC[C@H](C)[C@H](N)C(=O)OCc1cccc(NC(=N)N)c1; test: as §5; outline: as §3
[18] = substrate: N=C(N)Nc1cccc(COC(=O)[C@@H](N)Cc2ccccc2)c1; test: as §5; outline: as §3
[19] = substrate: CC(C)[C@H](N)C(=O)OCCOCn1cnc2c(=O)nc(N)[nH]c21; test: (§6) Activity of human recombinant VACVase assessed as hydrolysis measured per ug of protein; outline: as §3
[20] = substrate: CC(C)[C@H](N)C(=O)OCc1cccc(NC(=N)N)c1; test: as §6; outline: as §3
[21] = substrate: CC[C@H](C)[C@H](N)C(=O)OCc1cccc(NC(=N)N)c1; test: as §6; outline: as §3
[22] = substrate: N=C(N)Nc1cccc(COC(=O)[C@@H](N)Cc2ccccc2)c1; test: as §6; outline: as §3

Molecule | Stability [1] | t1/2 [2] | t1/2 (HeLa [3]) | t1/2 (Caco-2 [4]) | Ratio [5] | IC50 [6] | Drug uptake (HeLa [7]) | remaining at 1 h [8] | Drug uptake (HeLa [9]) | remaining at 1 h [10] | uptake ratio at 1 h (hPEPT1) | remaining at 2 h [11] | also measured
CC(C)[C@H](N)C(=O)OCc1cccc(NC(=N)N)c1 | Stable | 8.227 h | 0.338 h | 0.08 h | 3370 mM⁻¹ s⁻¹ | 650 µM | 50.2 nmol/mg | 96.9% | < 2 nmol/mg | 98% | > 25 | 86.5% | 
N=C(N)Nc1cccc(COC(=O)[C@@H](N)Cc2ccccc2)c1 |  |  |  |  | 1660 mM⁻¹ s⁻¹ |  |  |  |  |  |  |  | 
N=C(N)Nc1cccc(CO)c1 [[3-(hydroxymethyl)phenyl]guanidine] | Stable |  |  |  |  | > 3000 µM | 5.5 nmol/mg |  | 3.8 nmol/mg |  | 1.4 |  | Stability [12]: Stable; Stability (HeLa [13]): Stable; Stability (Caco-2 [14]): Stable
CC(C)[C@@H](N)C(=O)OCc1cccc(NC(=N)N)c1 |  |  |  |  |  |  |  |  |  |  |  | 98.8% | 
CC(C)[C@H](N)C(=O)OCCOCn1cnc2c(=O)[nH]c(N)nc21 [VALACYCLOVIR] | Stable |  | 2.37 h | 0.522 h |  | 1420 µM | 5.5 nmol/mg | 96.8% | < 0.2 nmol/mg | 99.2% |  | 94.7% | half-life ([2]; pH 7.4 buffer): 8.23 h
CC[C@H](C)[C@H](N)C(=O)OCc1cccc(NC(=N)N)c1 |  |  |  |  | 1580 mM⁻¹ s⁻¹ |  |  |  |  |  |  |  | 
CC(C)[C@H](N)C(=O)OCCOCn1cnc2c(=O)nc(N)[nH]c21 |  |  |  |  | 850 mM⁻¹ s⁻¹ |  |  |  |  |  |  |  | 
CC[C@H](C)[C@H](N)C(=O)OCc1cccc(N=C(N)N)c1 | Stable | 11.75 h | 2.287 h | 0.993 h |  | 630 µM | 27.7 nmol/mg | 98.7% | < 2 nmol/mg | 99% | > 13 | 96.6% | 
NC(N)=Nc1cccc(COC(=O)[C@@H](N)Cc2ccccc2)c1 | Stable | 4.363 h | < 0.083 h | < 0.017 h |  | 2330 µM | 14.8 nmol/mg | 83.8% | 1.7 nmol/mg | 87.2% | 8.8 | 3.9% | 
B1 |  |  |  |  |  |  |  |  |  |  |  |  | Km [15]: 68 µM; kcat [15]: 58 s⁻¹; Km [16]: 46 µM; kcat [16]: 154 s⁻¹; Km [17]: 9 µM; kcat [17]: 14 s⁻¹; Km [18]: 207 µM; kcat [18]: 345 s⁻¹; Vmax [19]: 120 nmol/min; Vmax [20]: 321 nmol/min/µg; Vmax [21]: 30 nmol/min/µg; Vmax [22]: 718 nmol/min/µg
